Activity calls are given as the source filed them.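 The calls were made as follows: active = mean EC50 below 10 µM; inactive = the rest.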
Each compound was assayed against Apelin receptor (Homo sapiens) (UniProt P35414) (assay: apelin receptor activator analogs – cell-based, luminescence, SAR follow-up (AID 488811)). Conditions: CHO-K1 AGTRL-1 PathHunter beta-arrestin.
Sequence of Apelin receptor (Homo sapiens) (P35414 whole entry, looked up, the tested form may be a part): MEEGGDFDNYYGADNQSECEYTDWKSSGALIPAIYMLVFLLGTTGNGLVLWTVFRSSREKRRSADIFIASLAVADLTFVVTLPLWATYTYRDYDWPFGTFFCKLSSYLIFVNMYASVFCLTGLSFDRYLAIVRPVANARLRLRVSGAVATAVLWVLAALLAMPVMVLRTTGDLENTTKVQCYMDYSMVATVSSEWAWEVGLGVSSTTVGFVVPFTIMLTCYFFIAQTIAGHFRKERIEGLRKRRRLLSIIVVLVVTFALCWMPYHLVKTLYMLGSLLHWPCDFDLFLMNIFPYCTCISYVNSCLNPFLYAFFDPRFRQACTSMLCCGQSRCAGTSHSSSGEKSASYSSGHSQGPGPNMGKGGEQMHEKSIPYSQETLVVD
Method in brief: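 Material: CHO-K1 cells with ProLink-tagged APJ and β-arrestin–β-gal acceptor fusion; dosing: compound dose series, 2 mM DMSO stocks; times: cells seeded overnight, compounds 90 min at 25 °C, dark; signal: β-gal complementation luminescence, 60 min reagent incubation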
`COc1ccc(S(=O)(=O)ON=C2C=C(C)C(=O)C(C)=C2)cc1` was tested, and the EC50 was 2.56 µM.
In the case of `CCSc1nc(O)c(CC)c(=O)n1C1CCCCC1`, the EC50 is reported as > 79 µM (inactive).
With `CCc1c(O)n(C2CCCCC2)c(=S)[nH]c1=O` the EC50 was > 79 µM (inactive).
In the case of `CC1=C/C(=N/OS(=O)(=O)c2ccc(C)cc2)C=CC1=O`, the EC50 is reported as > 79 µM (inactive).
`CC1=C/C(=N/OS(=O)(=O)c2ccc(C)cc2)C(C(C)C)=CC1=O` was tested, and the EC50 was 9.9 µM.
For `CC1=CC(=O)C(C(C)C)=CC1=NOS(=O)(=O)c1ccccc1`, the EC50 was 5.74 µM.
With `COc1ccccc1-n1c(SCC(=O)c2ccccc2)nc(O)cc1=O` the EC50 was “inactive”.
For `CN(C)CCSc1nc(O)c(-c2ccccc2)c(=O)n1-c1ccccc1`, the EC50 was > 79 µM (inactive).
`COc1ccc(S(=O)(=O)O/N=C2\C=C(C(C)C)C(=O)C=C2C)cc1` showed an EC50 of 4.93 µM.
With `CC1=CC(=NOS(=O)(=O)c2ccc(C)cc2)C=C(C)C1=O` the EC50 was 2.52 µM.
With `O=S(=O)(Nc1nc(-c2ccccc2)cs1)c1ccc(Cl)cc1` the EC50 was > 79 µM (inactive).
In the case of `Cc1cc(C)n2nc3nc(N4CCOCC4)nc(-c4ccccc4)c3c2n1`, the EC50 is reported as > 79 µM (inactive).
In the case of `C=CCSc1nc(O)c(CC)c(=O)n1C(C)CC` (stereo not drawn), the EC50 is reported as “inactive”.
`CCc1c(O)nc(SC)n(C(C)CC)c1=O` (stereo not drawn) was tested, and the EC50 was > 79 µM (inactive).
With `C=CCSc1nc(O)c(CC)c(=O)n1-c1ccc(C)cc1` the EC50 was > 79 µM (inactive).
With `CC1=CC(=O)C=C(C)C1=NOS(=O)(=O)c1ccccc1` the EC50 was > 79 µM (inactive).
In the case of `CCCCSc1nc(O)c(CC)c(=O)n1C1CCCCC1`, the EC50 is reported as > 79 µM (inactive).
For `CC1=C(C)C(=NOS(=O)(=O)c2ccc(C)cc2)C=CC1=O`, the EC50 was > 79 µM (inactive).
In the case of `CCSc1nc(O)c(CC)c(=O)n1C(C)CC` (stereo not drawn), the EC50 is reported as “inactive”.
`CCCCSc1nnc(NC(=O)CSc2nc3ncccc3[nH]2)s1` was tested, and the EC50 was > 79 µM (inactive).
For `CSc1nc(=O)cc(N)n1-c1ccc(C)cc1`, the EC50 was > 79 µM (inactive).
`C=CCSc1nc(O)c(CC)c(=O)n1C1CCCCC1` was tested, and the EC50 was > 79 µM (inactive).
Compound `CCN1C(c2ccccc2)=C(c2ccccc2)S/C1=C/C=C1\SC(=S)N(C)C1=O` has an EC50 of 3.44 µM.
For `CC1=CC(=NOS(=O)(=O)c2ccc(Cl)cc2)C=C(C)C1=O`, the EC50 was 2.9 µM.
In the case of `CCc1c(O)nc(SCc2ccccc2)n(C2CCCCC2)c1=O`, the EC50 is reported as > 79 µM (inactive).
For `CCCSc1nc(O)c(CC)c(=O)n1C(C)CC` (stereo not drawn), the EC50 was “inactive”.
With `CC1=CC(=NOS(=O)(=O)c2ccccc2)C=C(C)C1=O` the EC50 was 2.5 µM.
For `CCN1/C(=C/C(=O)c2sc(=S)n(CC)c2O)Sc2ccccc21`, the EC50 was > 79 µM (inactive).
In the case of `CCc1c(O)nc(SC)n(C2CCCCC2)c1=O`, the EC50 is reported as > 79 µM (inactive).
For `C=CCn1c(SCc2ccccc2)nc(O)c(CC)c1=O`, the EC50 was > 79 µM (inactive).
For `CC1=CC(=NOS(=O)(=O)c2ccccc2)C=CC1=O`, the EC50 was > 79 µM (inactive).
In the case of `CC1=CC(=O)C(C(C)C)=C/C1=N/OS(=O)(=O)c1ccccc1`, the EC50 is reported as 5.98 µM.
With `CCc1c(O)nc(SCc2ccccc2)n(C(C)CC)c1=O` (stereo not drawn) the EC50 was > 79 µM (inactive).
`CC1=C/C(=N\OS(=O)(=O)c2ccc(Cl)cc2)C=CC1=O` was tested, and the EC50 was > 79 µM (inactive).
For `CC1=CC(=O)C=C/C1=N\OS(=O)(=O)c1ccc(C)cc1`, the EC50 was > 79 µM (inactive).
Work on `CC1=C/C(=N/OS(=O)(=O)c2ccccc2)C(C)=CC1=O` yielded an EC50 of 6.82 µM.
In the case of `CCc1c(O)nc(SC(C)CC)n(C(C)CC)c1=O` (stereo not drawn), the EC50 is reported as “inactive”.
`CCN1/C(=C\C=C2/SC(=S)N(C)C2=O)Sc2ccccc21` was tested, and the EC50 was > 79 µM (inactive).
`Cc1ccc(S(=O)(=O)ON=C2C=CC(=O)C=C2)cc1` was tested, and the EC50 was > 79 µM (inactive).
With `CC1=CC(=NOS(=O)(=O)c2ccccc2)C(C(C)C)=CC1=O` the EC50 was 7.43 µM.
In the case of `CC1=C/C(=N\OS(=O)(=O)c2ccc(C)cc2)C(C)=CC1=O`, the EC50 is reported as 5.4 µM.
`O=S(=O)(Nc1nc(-c2ccccc2)cs1)c1ccc(Br)cc1` was tested, and the EC50 was > 79 µM (inactive).
With `Cc1ccc(S(=O)(=O)Nc2nc(-c3ccccc3)cs2)cc1` the EC50 was > 79 µM (inactive).

— PubChem BioAssay AID488811 (Sanford-Burnham Center for Chemical Genomics, 2010)
